Assay results as given in ChEMBL document CHEMBL1155834, “Antimicrobial diterpenes from Trigonostemon chinensis” (2008).
In brackets after ≈: the same amount, converted by molar mass.

Key:
Format in all cases: functional
Nannizzia gypsea = experiment: Antifungal activity against Microsporum gypseum after 48 hrs
Outline: (§1)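 Fungi grown in Sabouraud dextrose broth with compound at 37 °C for 48 h. MIC is the lowest concentration completely inhibiting visible growth.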

Pseudomonas aeruginosa = experiment: Antibacterial activity against Pseudomonas aeruginosa after 18 hrs
Outline: (§2)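 Broth dilution in Mueller Hinton broth, compounds dissolved in DMSO. Cells incubated aerobically with compound at 37 °C for 18 h, with DMSO-only blank cultures. MIC is the lowest concentration giving complete inhibition of visible growth.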

Micrococcus luteus = experiment: Antibacterial activity against Micrococcus luteus ATCC 9341 after 18 hrs; conditions: ATCC 9341, 18 h; outline: as §2
[1] = tested on: Staphylococcus epidermidis; experiment: Antibacterial activity against Staphylococcus epidermidis ATCC 12228 after 18 hrs; conditions: ATCC 12228, 18 h; outline: as §2
Bacillus subtilis = experiment: Antibacterial activity against Bacillus subtilis CMCC 63501 after 18 hrs; outline: as §2
Helicobacter pylori [2] = experiment: Antibacterial activity against metronidazole-resistant Helicobacter pylori ATCC 43504 after 96 hrs; conditions: ATCC 43504, 96 h
Outline: (§3)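 Agar plates inoculated with H. pylori cells suspended in saline at 10^8 cfu/mL, incubated 37 °C for 96 h microaerobically (5% O2, 10% CO2, 85% N2) alongside blank and positive controls. Triplicate tests.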

Shigella flexneri = experiment: Antibacterial activity against Shigella flexneri after 18 hrs; outline: as §2
Staphylococcus aureus = experiment: Antibacterial activity against Staphylococcus aureus ATCC 25923 after 18 hrs; conditions: ATCC 25923, 18 h; outline: as §2
Candida albicans = experiment: Antifungal activity against Candida albicans after 48 hrs; outline: as §1
Escherichia coli = experiment: Antibacterial activity against Escherichia coli after 18 hrs; outline: as §2
Helicobacter pylori [3] = experiment: Antibacterial activity against Helicobacter pylori SS1 after 96 hrs; conditions: SS1, 96 h; outline: as §3

| SMILES | MIC (Nannizzia gypsea) [µg/mL] | MIC (Pseudomonas aeruginosa) [µg/mL] | MIC (Micrococcus luteus) [µg/mL] | MIC [1] [µg/mL] | MIC (Bacillus subtilis) [µg/mL] | MIC (Helicobacter pylori [2]) [µg/mL] | MIC (Shigella flexneri) [µg/mL] | MIC (Staphylococcus aureus) [µg/mL] | MIC (Candida albicans) [µg/mL] | MIC (Escherichia coli) [µg/mL] | MIC (Helicobacter pylori [3]) [µg/mL] |
| --- | --- | --- | --- | --- | --- | --- | --- | --- | --- | --- | --- |
| C=Cc1c(C)c(O)cc2c1CC[C@H](C(=C)C)[C@@]2(C)CCC(=O)O | > 50 | > 50 | > 50 | > 50 | > 50 | > 50 | > 50 | > 50 | > 50 | > 50 | 25 (≈ 79.5 µM) |
| C=CC1=C(C)C(=O)C=C2[C@]1(O)CC[C@H](C(=C)C)[C@@]2(C)CCC(=O)OC [TRIGONOCHINENE B] | > 50 | > 50 | > 50 | > 50 | > 50 | 25 (≈ 72.6 µM) | > 50 | > 50 | > 50 | > 50 | 12.5 (≈ 36.3 µM) |
| COc1cc2c(cc(OC)c3cc(C)c(O)cc32)c(C)c1O [TRIGONOCHINENE E] | 6.25 (≈ 20.9 µM) | > 50 | 12.5 (≈ 41.9 µM) | 6.25 (≈ 20.9 µM) | > 50 | > 50 | > 50 | 6.25 (≈ 20.9 µM) | 12.5 (≈ 41.9 µM) | > 50 | 25 (≈ 83.8 µM) |
| C=Cc1c(C)c(O)cc2c1CC[C@H](C(=C)C)[C@@]2(C)CCC(=O)OC | 50 (≈ 152 µM) | > 50 | 6.25 (≈ 19 µM) | 6.25 (≈ 19 µM) | 3.12 (≈ 9.5 µM) | 50 (≈ 152 µM) | > 50 | 12.5 (≈ 38.1 µM) | > 50 | > 50 | 25 (≈ 76.1 µM) |
| C=CC1=C(C)C(=O)C=C2[C@]1(OO)CC[C@H](C(=C)C)[C@@]2(C)CCC(=O)OC [TRIGONOCHINENE C] | > 50 | > 50 | 12.5 (≈ 34.7 µM) | 25 (≈ 69.4 µM) | 12.5 (≈ 34.7 µM) | 50 (≈ 139 µM) | > 50 | 50 (≈ 139 µM) | > 50 | > 50 | 50 (≈ 139 µM) |
| C=CC1=C(C)C(=O)C=C2[C@@]1(O)CC[C@H](C(=C)C)[C@@]2(C)CCC(=O)OC [TRIGONOCHINENE A] | > 50 | > 50 | > 50 | > 50 | > 50 | 50 (≈ 145 µM) | > 50 | > 50 | > 50 | > 50 | 25 (≈ 72.6 µM) |
| COC(=O)C1=CC[C@@]23CC[C@@H]([C@@](C)(/C=C/C=C(\C)C(=O)O)OC2=O)[C@@]3(OC(C)=O)CC1 [PSEUDOLARIC ACID B] | 12.5 (≈ 28.9 µM) |  |  |  |  |  |  |  | 6.25 (≈ 14.5 µM) |  |  |
| C=CC1=C(C)C(=O)C=C2[C@]13O[C@H]3C[C@H](C(=C)C)[C@@]2(C)CCC(=O)OC [TRIGONOCHINENE D] | > 50 | > 50 | > 50 | > 50 | > 50 | 50 (≈ 146 µM) | > 50 | > 50 | > 50 | > 50 | 25 (≈ 73 µM) |
| C=CCc1ccc(O)c(-c2cc(CC=C)ccc2O)c1 [MAGNOLOL] |  | > 50 | 6.25 (≈ 23.5 µM) | 6.25 (≈ 23.5 µM) | 12.5 (≈ 46.9 µM) |  | > 50 | 12.5 (≈ 46.9 µM) |  | > 50 |  |
| Cc1ncc([N+](=O)[O-])n1CCO [METRONIDAZOLE] |  |  |  |  |  | 128 (≈ 748 µM) |  |  |  |  | 0.5 (≈ 2.92 µM) |
